From ChEMBL document CHEMBL5252633, “Quinazolinone-1,2,3-triazole-acetamide conjugates as potent α-glucosidase inhibitors: synthesis, enzyme inhibition, kinetic analysis, and molecular docking study” (RSC Med Chem, 2023)
One block for each compound: values may come before it. Activity calls are given as the source filed them. The rule behind the calls is not given here.

Key:
Alpha-glucosidase [1] = target: T1, Alpha-glucosidase (Saccharomyces cerevisiae S288c, UniProt P53341+P38158+P07265); assay: Inhibition of Saccharomyces cerevisiae alpha-glucosidase using p-nitrophenyl-alpha D-glucopyranoside as substrate preincubated for 15 mins followed by substrate addition and measured after 20 mins by spectrophotometer assay; format: protein assay
Alpha-glucosidase [2] = target: T1, Alpha-glucosidase; assay: Inhibition of Saccharomyces cerevisiae alpha-glucosidase assessed as inhibition constant using p-nitrophenyl-alpha D-glucopyranoside as substrate preincubated for 15 mins followed by substrate addition and measured after 20 mins by Lineweaver-burk plot analysis; format: protein assay
[3] = target: T2, Pancreatic triacylglycerol lipase (Homo sapiens, UniProt P16233); assay: Inhibition of pancreatic lipase (unknown origin)
T2 sequence (P16233 whole entry): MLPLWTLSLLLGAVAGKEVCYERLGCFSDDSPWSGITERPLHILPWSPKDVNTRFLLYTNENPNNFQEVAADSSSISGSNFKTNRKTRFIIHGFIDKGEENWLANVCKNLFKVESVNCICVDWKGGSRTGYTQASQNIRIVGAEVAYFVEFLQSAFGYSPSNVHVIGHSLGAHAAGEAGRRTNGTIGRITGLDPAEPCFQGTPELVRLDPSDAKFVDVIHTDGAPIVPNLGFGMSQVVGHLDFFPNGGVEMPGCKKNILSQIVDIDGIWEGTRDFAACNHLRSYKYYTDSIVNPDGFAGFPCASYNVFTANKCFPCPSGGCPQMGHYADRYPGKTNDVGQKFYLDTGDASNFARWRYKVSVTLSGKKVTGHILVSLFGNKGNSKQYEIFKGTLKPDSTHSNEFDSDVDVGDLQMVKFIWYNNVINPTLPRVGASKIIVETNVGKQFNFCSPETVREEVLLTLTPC

[4] = target: Maltase-glucoamylase (Homo sapiens) (UniProt O43451); assay: Inhibition of alpha-glucosidase (unknown origin) assessed as increase in Km using p-nitrophenyl-alpha D-glucopyranoside as substrate by Lineweaver-Burk plot analysis
Procedure, shortened: (§1)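 Initial rates were measured with p-nitrophenyl α-D-glucopyranoside at 1–16 mM and inhibitor at 0, 1.2, 2.4 and 4.8 μM. Lineweaver–Burk plots (1/V against 1/[S]) at each inhibitor level gave Km and Vmax. Ki was estimated from a plot of Km against inhibitor concentration.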

[5] = target: Maltase-glucoamylase (Homo sapiens) (UniProt O43451); assay: Inhibition of alpha-glucosidase (unknown origin) assessed as change in Vmax using p-nitrophenyl-alpha D-glucopyranoside as substrate by Lineweaver-Burk plot analysis; procedure, shortened: as §1

Chain of Maltase-glucoamylase (Homo sapiens) (O43451 whole entry, looked up): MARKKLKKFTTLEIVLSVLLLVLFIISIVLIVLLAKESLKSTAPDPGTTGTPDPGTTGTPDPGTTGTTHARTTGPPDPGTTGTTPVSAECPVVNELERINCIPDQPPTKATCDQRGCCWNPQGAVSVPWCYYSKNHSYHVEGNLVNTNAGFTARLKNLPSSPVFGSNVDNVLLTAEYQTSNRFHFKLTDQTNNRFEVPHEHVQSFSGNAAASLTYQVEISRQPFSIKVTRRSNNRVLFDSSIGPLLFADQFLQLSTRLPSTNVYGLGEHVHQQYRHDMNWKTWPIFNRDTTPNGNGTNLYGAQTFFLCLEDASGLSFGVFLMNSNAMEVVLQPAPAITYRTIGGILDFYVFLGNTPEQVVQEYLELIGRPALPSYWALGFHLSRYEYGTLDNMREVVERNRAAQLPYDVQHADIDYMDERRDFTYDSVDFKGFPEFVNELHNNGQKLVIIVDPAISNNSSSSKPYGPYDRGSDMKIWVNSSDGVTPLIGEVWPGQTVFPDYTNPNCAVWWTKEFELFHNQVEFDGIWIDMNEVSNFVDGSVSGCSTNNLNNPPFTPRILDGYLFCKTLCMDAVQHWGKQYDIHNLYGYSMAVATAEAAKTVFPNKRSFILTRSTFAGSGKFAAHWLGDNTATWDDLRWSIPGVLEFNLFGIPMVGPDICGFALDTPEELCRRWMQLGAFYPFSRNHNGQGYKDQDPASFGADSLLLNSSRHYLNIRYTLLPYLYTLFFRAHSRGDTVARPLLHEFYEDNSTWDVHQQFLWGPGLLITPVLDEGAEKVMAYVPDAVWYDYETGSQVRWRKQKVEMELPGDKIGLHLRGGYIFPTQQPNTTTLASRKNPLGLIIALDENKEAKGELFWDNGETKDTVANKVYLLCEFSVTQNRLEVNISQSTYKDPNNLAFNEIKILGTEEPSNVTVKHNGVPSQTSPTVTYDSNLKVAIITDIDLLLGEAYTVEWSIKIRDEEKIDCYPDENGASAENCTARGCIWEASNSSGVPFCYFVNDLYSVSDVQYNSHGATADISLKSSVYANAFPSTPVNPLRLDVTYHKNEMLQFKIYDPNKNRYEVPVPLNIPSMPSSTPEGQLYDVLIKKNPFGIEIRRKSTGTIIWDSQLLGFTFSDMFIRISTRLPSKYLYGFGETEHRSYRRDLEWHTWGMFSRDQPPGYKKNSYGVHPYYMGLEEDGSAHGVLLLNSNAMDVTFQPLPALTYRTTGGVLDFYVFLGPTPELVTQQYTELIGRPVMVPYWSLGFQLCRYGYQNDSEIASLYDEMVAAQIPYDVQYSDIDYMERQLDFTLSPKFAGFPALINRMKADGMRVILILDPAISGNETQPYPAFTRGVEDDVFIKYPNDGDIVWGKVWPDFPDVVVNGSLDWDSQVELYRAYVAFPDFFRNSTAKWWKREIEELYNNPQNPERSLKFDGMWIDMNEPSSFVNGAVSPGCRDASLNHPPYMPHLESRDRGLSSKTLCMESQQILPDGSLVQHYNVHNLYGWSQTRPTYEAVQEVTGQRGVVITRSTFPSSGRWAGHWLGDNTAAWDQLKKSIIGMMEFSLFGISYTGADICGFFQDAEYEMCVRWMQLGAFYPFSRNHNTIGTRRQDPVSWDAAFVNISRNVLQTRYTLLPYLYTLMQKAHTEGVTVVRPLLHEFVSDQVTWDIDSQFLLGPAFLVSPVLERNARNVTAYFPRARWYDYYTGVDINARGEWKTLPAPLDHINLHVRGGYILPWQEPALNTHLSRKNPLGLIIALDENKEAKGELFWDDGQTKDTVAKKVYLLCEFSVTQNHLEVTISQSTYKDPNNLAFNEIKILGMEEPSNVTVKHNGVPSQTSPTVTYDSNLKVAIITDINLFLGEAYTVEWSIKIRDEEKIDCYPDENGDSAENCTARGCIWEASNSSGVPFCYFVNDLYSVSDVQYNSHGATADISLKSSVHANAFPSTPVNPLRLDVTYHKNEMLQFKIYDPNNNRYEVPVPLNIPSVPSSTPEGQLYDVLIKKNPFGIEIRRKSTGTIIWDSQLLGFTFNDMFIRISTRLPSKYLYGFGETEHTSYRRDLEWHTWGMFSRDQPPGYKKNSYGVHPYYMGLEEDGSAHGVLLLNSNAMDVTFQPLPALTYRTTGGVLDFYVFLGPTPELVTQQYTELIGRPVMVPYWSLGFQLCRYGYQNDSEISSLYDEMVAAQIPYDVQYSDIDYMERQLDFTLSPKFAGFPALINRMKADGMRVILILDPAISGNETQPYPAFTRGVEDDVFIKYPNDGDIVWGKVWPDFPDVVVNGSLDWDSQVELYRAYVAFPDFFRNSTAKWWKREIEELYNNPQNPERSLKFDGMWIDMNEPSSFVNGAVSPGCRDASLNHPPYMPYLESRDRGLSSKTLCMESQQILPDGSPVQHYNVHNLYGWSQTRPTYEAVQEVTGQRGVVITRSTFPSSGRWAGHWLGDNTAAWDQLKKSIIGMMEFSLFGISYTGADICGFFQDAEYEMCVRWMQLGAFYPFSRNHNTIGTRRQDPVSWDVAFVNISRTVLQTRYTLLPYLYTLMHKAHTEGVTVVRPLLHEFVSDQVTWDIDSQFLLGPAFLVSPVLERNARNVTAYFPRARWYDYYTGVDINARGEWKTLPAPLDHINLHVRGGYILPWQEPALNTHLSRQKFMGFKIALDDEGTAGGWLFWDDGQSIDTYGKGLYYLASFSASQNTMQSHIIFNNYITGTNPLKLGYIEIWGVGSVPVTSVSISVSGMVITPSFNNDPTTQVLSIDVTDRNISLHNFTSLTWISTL

IC50 (Alpha-glucosidase [1]): 60.5 µM
Ki (Alpha-glucosidase [2]): 56 µM
SMILES: O=C(Cn1c(-c2ccc(Cl)cc2)nc2ccccc2c1=O)N/N=C\c1cn(-c2ccccc2)nc1-c1ccc(Br)cc1

IC50 [3]: 2.8 µM
SMILES: O=C(Cn1c(Cc2ccc(Br)cc2)nc2ccccc2c1=O)NNC(=O)c1cc2ccccc2oc1=O

inhibition [4]: Active
inhibition [5]: inactive
SMILES: Cc1ccc(NC(=O)Cn2cc(COc3ccc(C4Nc5ccccc5C(=O)N4Nc4ccccc4)cc3)nn2)c(C)c1 (stereo not given)
